One block for each compound: values may come before it. Activity calls are given as the source filed them. No cut-off for these calls is given here.
Columns and labels:
[1] = target: Growth hormone secretagogue receptor type 1 (Homo sapiens, UniProt Q92847); experiment: Intrinsic activity at human GHS receptor in H4 glioma cells assessed by measuring intracellular calcium concentration by FLIPR assay; assay type: functional, cell-based
Method in brief: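 H4 glioma cells with endogenous human GHS receptor expression enhanced by RAGE activation. Agonist-stimulated intracellular calcium mobilization read with a calcium-sensitive fluorescent probe in FLIPR.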

[2] = Bioavailability in Beagle dog at 10 umol/kg, po; assay type: ADME, organism-based, Canis lupus familiaris; settings: in vivo
Method in brief: (§1)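 Fasted animals (rat, cynomolgus monkey, beagle dog) given single oral doses of 15, 10 and 10 µmol/kg respectively; intravenous reference dose 5 µmol/kg in all species. Oral bioavailability, half-life and plasma clearance derived from the plasma profiles.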

Salmonella typhimurium [3] = experiment: Mutagenic effect on Salmonella Typhimurium TA98 by Ames test; assay type: toxicity, organism-based; settings: salmonella enterica subsp. enterica serovar typhimurium
Cytochrome P450 3A4 = Cytochrome P450 3A4 (Homo sapiens, UniProt P08684); experiment: Inhibition of CYP3A4; assay type: ADME
[4] = Half life in rat at 15 umol/kg, po; assay type: ADME, organism-based; settings: in vivo; method in brief: as §1
Cytochrome P450 2C19 = Cytochrome P450 2C19 (Homo sapiens, UniProt P33261); experiment: Inhibition of CYP2C19; assay type: ADME
Macaca fascicularis [5] = experiment: Plasma clearance in monkey at 10 umol/kg, po; settings: cynomolgus monkey
Cytochrome P450 2C9 = Cytochrome P450 2C9 (Homo sapiens, UniProt P11712); experiment: Inhibition of CYP2C9; assay type: ADME
Canis familiaris [6] = experiment: Increase in plasma growth hormone level in Beagle dog at 0.52 to 52.3 umol/kg, po; assay type: functional, organism-based; settings: Canis lupus familiaris
Method in brief: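 Conscious beagle dogs given single oral doses of 0.52 to 52.3 µmol/kg, water as vehicle control; plasma GH followed over a 4 h time course.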

Cytochrome P450 1A2 = target: T1, Cytochrome P450 1A2 (Homo sapiens, UniProt P05177); experiment: Inhibition of CYP1A2; assay type: ADME
T1 sequence (P05177 whole entry): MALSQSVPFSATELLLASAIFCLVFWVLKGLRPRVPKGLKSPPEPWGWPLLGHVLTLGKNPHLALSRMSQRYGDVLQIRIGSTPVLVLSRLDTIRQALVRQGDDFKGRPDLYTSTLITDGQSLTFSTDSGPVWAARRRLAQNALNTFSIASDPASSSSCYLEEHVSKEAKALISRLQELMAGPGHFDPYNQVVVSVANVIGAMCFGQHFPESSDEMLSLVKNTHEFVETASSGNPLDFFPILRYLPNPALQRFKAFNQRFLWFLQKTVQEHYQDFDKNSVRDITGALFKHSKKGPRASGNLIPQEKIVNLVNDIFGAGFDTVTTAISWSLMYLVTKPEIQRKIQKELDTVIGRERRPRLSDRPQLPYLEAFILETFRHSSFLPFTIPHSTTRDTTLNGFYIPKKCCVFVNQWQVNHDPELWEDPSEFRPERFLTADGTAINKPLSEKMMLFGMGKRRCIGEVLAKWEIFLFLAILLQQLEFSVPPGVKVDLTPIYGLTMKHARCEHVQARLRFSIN

Cytochrome P450 2D6 = Cytochrome P450 2D6 (Homo sapiens, UniProt P10635); experiment: Inhibition of CYP2D6; assay type: ADME
[7] = Solubility at pH 4; assay type: physicochemical; settings: buffer
Macaca fascicularis [8] = experiment: Bioavailability in monkey at 10 umol/kg, po; settings: cynomolgus monkey, in vivo
Hepatocyte = experiment: Toxicity in human hepatocytes upto 250 ug/mL; assay type: cell-based
Method in brief: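 Human hepatocyte hepatotoxicity assay run at concentrations up to 250 µg/mL.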

Salmonella typhimurium [9] = experiment: Mutagenic effect on Salmonella Typhimurium TA100 by Ames test; assay type: toxicity, organism-based; settings: salmonella enterica subsp. enterica serovar typhimurium
Macaca fascicularis [10] = experiment: Half life in monkey at 10 umol/kg, po; settings: cynomolgus monkey, in vivo
[11] = Half life in Beagle dog at 10 umol/kg, po; assay type: ADME, organism-based, Canis lupus familiaris; settings: in vivo; method in brief: as §1
[12] = Plasma clearance in rat at 15 umol/kg, po; assay type: ADME, organism-based; method in brief: as §1
Rattus norvegicus = experiment: Increase in plasma growth hormone level in iv dosed Wistar rat after 15 mins by radioimmunoassay; assay type: functional; settings: 0.25 h
Method in brief: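 Anesthetized rats, groups of five, dosed iv in 10% ethanol, […] saline (v/v) vehicle at 10 mL/kg. Abdominal aorta blood sampled at 15 min; plasma rat GH measured by a modified radioimmunoassay kit.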

Canis familiaris [13] = experiment: Plasma clearance in Beagle dog at 10 umol/kg, po; assay type: ADME, organism-based, Canis lupus familiaris; settings: in vivo; method in brief: as §1
[14] = Bioavailability in rat at 15 umol/kg, po; assay type: ADME, organism-based; settings: in vivo; method in brief: as §1
[15] = Bioavailability in rat; assay type: ADME, organism-based; settings: in vivo

Sequence of Growth hormone secretagogue receptor type 1 (Q92847 whole entry): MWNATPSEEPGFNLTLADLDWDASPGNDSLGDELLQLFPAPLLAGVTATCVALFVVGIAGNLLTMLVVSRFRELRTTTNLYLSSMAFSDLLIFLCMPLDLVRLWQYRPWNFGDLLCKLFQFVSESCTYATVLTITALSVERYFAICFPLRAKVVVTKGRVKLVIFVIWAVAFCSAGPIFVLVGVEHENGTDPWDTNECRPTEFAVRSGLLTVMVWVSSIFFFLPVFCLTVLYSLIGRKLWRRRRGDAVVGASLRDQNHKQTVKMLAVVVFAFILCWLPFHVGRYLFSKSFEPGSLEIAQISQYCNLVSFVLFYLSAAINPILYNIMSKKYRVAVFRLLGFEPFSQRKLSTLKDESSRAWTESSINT
Sequence of Cytochrome P450 2C9 (P11712 whole entry): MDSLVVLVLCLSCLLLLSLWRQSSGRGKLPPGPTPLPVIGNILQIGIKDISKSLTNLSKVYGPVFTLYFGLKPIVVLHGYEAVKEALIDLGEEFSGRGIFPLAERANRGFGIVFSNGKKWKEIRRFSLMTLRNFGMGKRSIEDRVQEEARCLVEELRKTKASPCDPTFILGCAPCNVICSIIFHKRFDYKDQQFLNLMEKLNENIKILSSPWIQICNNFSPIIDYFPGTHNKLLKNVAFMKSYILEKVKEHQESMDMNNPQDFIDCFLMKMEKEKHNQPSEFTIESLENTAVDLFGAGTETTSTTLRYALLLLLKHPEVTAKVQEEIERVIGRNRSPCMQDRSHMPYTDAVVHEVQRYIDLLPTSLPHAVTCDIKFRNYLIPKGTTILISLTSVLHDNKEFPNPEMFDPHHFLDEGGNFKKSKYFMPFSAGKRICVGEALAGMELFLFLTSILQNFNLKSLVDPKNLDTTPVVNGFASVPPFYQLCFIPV
Sequence of Cytochrome P450 2D6 (P10635 whole entry): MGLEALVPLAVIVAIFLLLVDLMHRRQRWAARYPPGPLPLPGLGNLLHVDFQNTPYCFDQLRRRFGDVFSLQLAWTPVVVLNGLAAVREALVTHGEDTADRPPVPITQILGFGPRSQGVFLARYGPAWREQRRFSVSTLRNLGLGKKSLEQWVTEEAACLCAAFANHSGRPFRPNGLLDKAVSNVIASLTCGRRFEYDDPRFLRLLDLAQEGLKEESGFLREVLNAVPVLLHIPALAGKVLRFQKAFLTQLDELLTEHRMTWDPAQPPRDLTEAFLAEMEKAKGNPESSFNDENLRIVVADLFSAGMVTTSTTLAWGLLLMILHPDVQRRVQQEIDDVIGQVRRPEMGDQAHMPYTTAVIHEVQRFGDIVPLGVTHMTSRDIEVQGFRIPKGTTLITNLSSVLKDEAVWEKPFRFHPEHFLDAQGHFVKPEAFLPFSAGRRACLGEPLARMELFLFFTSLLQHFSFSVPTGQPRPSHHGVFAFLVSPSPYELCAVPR
Sequence of Cytochrome P450 2C19 (P33261 whole entry): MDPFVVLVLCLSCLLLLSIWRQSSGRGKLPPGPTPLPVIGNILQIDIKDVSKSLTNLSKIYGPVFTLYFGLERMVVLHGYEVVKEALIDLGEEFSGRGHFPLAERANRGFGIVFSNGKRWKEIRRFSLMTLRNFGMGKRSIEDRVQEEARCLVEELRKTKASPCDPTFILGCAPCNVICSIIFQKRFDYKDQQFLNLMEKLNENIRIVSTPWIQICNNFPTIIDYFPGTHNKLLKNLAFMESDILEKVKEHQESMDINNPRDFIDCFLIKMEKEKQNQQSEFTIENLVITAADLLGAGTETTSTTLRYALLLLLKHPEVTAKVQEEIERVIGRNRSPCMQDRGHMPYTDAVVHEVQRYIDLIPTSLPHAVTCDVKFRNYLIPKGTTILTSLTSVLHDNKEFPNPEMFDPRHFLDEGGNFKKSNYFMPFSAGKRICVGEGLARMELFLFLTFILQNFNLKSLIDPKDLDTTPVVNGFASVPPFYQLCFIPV
Sequence of Cytochrome P450 3A4 (P08684 whole entry): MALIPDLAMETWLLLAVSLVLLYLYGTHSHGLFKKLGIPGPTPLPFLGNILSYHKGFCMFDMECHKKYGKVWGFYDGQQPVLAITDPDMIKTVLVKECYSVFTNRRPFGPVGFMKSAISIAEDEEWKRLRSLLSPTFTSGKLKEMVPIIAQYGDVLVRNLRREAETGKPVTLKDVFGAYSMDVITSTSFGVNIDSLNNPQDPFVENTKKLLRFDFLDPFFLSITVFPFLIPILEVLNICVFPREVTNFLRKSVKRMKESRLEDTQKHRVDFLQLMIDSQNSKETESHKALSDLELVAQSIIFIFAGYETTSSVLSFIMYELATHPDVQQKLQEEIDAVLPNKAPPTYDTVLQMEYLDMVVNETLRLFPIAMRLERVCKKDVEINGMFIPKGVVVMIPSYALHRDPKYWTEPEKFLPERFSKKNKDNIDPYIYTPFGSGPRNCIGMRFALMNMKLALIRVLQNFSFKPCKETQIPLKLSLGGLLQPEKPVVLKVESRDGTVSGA

SMILES: CC(C)(N)C(=O)N[C@H](COCc1ccccc1)c1nnnn1CCOC(=O)NCCc1cccc(O)c1
EC50 [1]: 7.9 nM

SMILES: CC(=O)NCCCCNC(=O)OCCn1nnnc1[C@@H](COCc1ccccc1)NC(=O)C(C)(C)N
EC50 [1]: 82.5 nM

SMILES: CC(C)(N)C(=O)N[C@H](COCc1ccccc1)c1nnnn1CCOC(=O)NCCCCO
bioavailability [2]: 40% | Activity (Salmonella typhimurium [3]): Non-toxic | IC50 (Cytochrome P450 3A4): > 100000 nM | half-life [4]: 0.7 h | IC50 (Cytochrome P450 2C19): > 100000 nM | CL/F (Macaca fascicularis [5]): 37 mL/min/kg | IC50 (Cytochrome P450 2C9): > 100000 nM | Activity (Canis familiaris [6]): Active | IC50 (Cytochrome P450 1A2): > 100000 nM | IC50 (Cytochrome P450 2D6): > 100000 nM | solubility [7]: > 100 mg/mL | bioavailability (Macaca fascicularis [8]): 12% | Activity (Hepatocyte): Non-toxic | Activity (Salmonella typhimurium [9]): Non-toxic | EC50 [1]: 1.9 nM | half-life (Macaca fascicularis [10]): 1.1 h | half-life [11]: 2.3 h | CL/F [12]: 213 mL/min/kg | ED50 (Rattus norvegicus): 0.08 µmol/kg | clearance (Canis familiaris [13]): 21 mL/min/kg | bioavailability [14]: 9%

SMILES: CC(C)(N)C(=O)N[C@H](COCc1ccccc1)c1nnnn1CCOC(=O)N1CC[C@@H](O)C1
EC50 [1]: 1 nM

SMILES: CC(C)(N)C(=O)N[C@H](COCc1ccccc1)c1nnnn1CCOC(=O)NCCCCCO
EC50 [1]: 14.6 nM

SMILES: CC1(O)CCN(C(=O)OCCn2nnnc2[C@@H](COCc2ccccc2)NC(=O)C(C)(C)N)C1 (stereo partly drawn)
EC50 [1]: 10.1 nM

SMILES: CC(C)(N)C(=O)N[C@H](COCc1ccccc1)c1nnnn1CCOC(=O)NCCO
EC50 [1]: 3 nM

SMILES: CC(C)(N)C(=O)N[C@H](COCc1ccccc1)c1nnnn1CCOC(=O)NCCCO
EC50 [1]: 5.5 nM

Further compounds by falling EC50 [1], results first:

EC50 [1]: 45.3 nM
SMILES: CC(C)(N)C(=O)N[C@H](COCc1ccccc1)c1nnnn1CCOC(=O)NCCCn1ccnc1

EC50 [1]: 9.5 nM
SMILES: CC(C)(N)C(=O)N[C@H](COCc1ccccc1)c1nnnn1CCOC(=O)NC[C@H]1CCCO1

EC50 [1]: 3.8 nM
SMILES: CN(CCCCO)C(=O)OCCn1nnnc1[C@@H](COCc1ccccc1)NC(=O)C(C)(C)N

EC50 [1]: 3.3 nM | bioavailability [15]: < 5%
SMILES: CC(=O)N[C@@H]1CCN(C(=O)OCCn2nnnc2[C@@H](COCc2ccccc2)NC(=O)C(C)(C)N)C1
